The source made the active and inactive calls. The rule behind the calls is not given here.
Legend:
[1] = biological target: Platelet-derived growth factor receptor alpha (Homo sapiens) (UniProt P16234); experiment: Inhibition of PDGFR alpha at 0.1 uM
[2] = tested on: K562; experiment: Antiproliferation activity against human K562 cells expressing wild type BCR/ABL after 72 hrs by MTS method; format: functional; conditions: K562, 72 h
[3] = tested on: Mus musculus; experiment: Toxicity in athymic nu/nu nude mouse harboring xenografted huma MOLM13 cells assessed as reduction of body weight at 50 mg/kg, iv for continuous 5 days; format: organism-based, MOLM-13; parameters: dose 50 mg/kg, route intravenous; scale not given: the % may be the effect or the level left; conditions: in vivo, 120 h
[4] = tested on: MV4-11; experiment: Antiproliferation activity against FLT3/ITD harboring human MV4-11 cells after 72 hrs by MTS method; format: functional; conditions: MV4-11, 72 h
[5] = biological target: Proto-oncogene tyrosine-protein kinase Src (Homo sapiens) (UniProt P12931); experiment: Inhibition of SRC at 0.1 uM
Proto-oncogene tyrosine-protein kinase Src (Homo sapiens), sequence (P12931 2-536 limits assumed): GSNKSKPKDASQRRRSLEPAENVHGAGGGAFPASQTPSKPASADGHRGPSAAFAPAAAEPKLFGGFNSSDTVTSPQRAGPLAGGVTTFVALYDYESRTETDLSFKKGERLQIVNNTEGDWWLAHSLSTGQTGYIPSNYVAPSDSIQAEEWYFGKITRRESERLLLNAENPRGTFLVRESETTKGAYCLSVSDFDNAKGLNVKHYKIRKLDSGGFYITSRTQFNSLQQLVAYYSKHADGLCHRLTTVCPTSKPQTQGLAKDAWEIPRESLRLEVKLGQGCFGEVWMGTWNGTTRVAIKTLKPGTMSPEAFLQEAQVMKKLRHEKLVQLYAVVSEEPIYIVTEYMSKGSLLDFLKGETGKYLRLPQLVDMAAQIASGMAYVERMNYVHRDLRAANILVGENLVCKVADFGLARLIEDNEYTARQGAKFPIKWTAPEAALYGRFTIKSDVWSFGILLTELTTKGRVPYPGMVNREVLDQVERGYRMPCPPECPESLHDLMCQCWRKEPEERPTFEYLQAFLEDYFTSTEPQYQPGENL

[6] = biological target: T1, Receptor-type tyrosine-protein kinase FLT3 (Homo sapiens, UniProt P36888); experiment: Inhibition of GST-tagged FLT3 expressing wild type kinase domain expressed in Sf9 insect cells after 4 hrs by Kinase-Glo assay
T1 sequence (P36888 whole entry): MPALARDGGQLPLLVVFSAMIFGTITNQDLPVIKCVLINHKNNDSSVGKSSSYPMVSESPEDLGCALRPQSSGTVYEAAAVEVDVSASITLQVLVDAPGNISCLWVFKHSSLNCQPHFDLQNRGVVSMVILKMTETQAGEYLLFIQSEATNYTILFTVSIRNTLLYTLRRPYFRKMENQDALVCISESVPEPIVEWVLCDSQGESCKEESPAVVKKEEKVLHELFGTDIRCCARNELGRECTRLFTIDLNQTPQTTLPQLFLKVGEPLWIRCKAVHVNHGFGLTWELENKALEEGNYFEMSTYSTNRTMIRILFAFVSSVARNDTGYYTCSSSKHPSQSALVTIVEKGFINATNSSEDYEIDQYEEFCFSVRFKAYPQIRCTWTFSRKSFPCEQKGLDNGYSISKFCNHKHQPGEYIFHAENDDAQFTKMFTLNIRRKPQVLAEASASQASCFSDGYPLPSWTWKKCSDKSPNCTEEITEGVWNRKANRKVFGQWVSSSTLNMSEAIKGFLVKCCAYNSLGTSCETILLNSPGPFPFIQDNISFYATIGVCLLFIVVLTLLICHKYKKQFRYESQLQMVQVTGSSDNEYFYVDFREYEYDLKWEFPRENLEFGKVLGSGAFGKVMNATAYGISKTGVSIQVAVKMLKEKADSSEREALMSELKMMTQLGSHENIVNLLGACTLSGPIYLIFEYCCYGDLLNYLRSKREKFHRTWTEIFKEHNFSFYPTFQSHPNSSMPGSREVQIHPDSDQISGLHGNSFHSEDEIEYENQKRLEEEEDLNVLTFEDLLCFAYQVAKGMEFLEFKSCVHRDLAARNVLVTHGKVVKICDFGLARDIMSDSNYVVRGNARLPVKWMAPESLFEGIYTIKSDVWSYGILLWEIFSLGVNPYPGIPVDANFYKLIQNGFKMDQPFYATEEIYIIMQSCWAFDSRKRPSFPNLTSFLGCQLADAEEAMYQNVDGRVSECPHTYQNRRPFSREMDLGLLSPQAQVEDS

[7] = tested on: Mus musculus; experiment: Toxicity in normal mouse assessed as reduction of body weight at 50 mg/kg, iv for continuous 5 days; conditions: in vivo, 120 h
[8] = biological target: T2, Aurora kinase A (Homo sapiens, UniProt O14965); experiment: Inhibition of recombinant GST-tagged Aurora A expressed in Sf9 insect cells after 90 mins by Kinase-Glo assay
T2 sequence (O14965 whole entry): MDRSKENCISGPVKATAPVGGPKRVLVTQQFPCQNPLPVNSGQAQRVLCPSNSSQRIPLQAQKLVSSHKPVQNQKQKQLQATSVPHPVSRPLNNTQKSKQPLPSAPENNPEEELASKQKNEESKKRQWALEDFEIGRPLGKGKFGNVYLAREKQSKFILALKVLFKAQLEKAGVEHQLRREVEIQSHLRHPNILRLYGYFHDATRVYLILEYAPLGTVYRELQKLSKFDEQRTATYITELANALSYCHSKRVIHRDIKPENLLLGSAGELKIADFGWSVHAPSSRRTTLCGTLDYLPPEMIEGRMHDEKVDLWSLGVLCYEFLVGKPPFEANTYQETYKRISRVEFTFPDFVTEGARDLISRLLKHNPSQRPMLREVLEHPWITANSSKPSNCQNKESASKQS
Outline: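 GST-Aurora A kinase domain (S123–S401, 150 ng) from Sf9 cells. Buffer was 50 mM Tris-HCl pH 7.4 with 10 mM NaCl, 10 mM MgCl2, 0.01% BSA and 1 mM DTT. Kinase-Glo Plus was added for 20 min at 25 °C before the luminescence read.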

[9] = biological target: Macrophage colony-stimulating factor 1 receptor (Homo sapiens) (UniProt P07333); experiment: Inhibition of CSF1R at 0.1 uM
Macrophage colony-stimulating factor 1 receptor (Homo sapiens), sequence (P07333 whole entry): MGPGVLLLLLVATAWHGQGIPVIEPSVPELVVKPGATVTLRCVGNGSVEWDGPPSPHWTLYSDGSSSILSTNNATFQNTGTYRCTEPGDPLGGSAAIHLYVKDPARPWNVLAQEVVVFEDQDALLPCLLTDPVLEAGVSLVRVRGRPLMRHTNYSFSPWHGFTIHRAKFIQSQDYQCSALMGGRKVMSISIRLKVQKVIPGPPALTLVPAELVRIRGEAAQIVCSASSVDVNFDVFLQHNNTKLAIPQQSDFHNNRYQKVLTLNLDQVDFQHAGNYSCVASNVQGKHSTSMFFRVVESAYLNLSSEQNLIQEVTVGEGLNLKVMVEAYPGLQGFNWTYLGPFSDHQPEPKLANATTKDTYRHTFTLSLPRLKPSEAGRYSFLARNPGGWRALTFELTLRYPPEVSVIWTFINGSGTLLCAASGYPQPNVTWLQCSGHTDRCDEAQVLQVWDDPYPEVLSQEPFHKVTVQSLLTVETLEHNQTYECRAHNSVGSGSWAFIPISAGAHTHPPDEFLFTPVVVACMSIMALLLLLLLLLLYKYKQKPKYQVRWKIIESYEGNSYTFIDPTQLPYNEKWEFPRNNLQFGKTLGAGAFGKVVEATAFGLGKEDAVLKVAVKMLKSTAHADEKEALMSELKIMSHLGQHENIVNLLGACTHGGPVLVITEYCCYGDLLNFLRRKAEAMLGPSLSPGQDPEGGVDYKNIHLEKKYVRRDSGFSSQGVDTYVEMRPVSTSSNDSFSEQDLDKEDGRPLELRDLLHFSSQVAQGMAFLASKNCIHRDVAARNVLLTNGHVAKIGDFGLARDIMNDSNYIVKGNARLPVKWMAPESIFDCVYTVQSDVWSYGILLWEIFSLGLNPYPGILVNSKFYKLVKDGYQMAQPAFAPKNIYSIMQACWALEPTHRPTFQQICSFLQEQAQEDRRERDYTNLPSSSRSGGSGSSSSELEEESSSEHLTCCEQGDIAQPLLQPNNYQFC

[10] = biological target: Mast/stem cell growth factor receptor Kit (Homo sapiens) (UniProt P10721); experiment: Inhibition of c-Kit at 0.1 uM
[11] = biological target: High affinity nerve growth factor receptor (Homo sapiens) (UniProt P04629); experiment: Inhibition of TRKA at 0.1 uM
[12] = tested on: MOLM-13; experiment: Antitumor activity against human MOLM13 cells xenografted in athymic nu/nu nude mouse assessed as inhibition of tumor growth at 10 mg/kg, iv qd administered for 1 to 5 and 8 to 12 days measured during first 5 days of treatment; format: functional, organism-based; parameters: dose 10 mg/kg
Outline: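 Athymic nu/nu mice (9 weeks old) received 1 × 10^6 MOLM-13 cells s.c. in the left flank. They were randomized at a mean tumor volume of about 200 mm3, with 7–8 per group. Dosing was iv once daily at 10 or 50 mg/kg on days 1–5 and 8–12, in 10% DMSO/20% Cremophor/70% saline. Vehicle controls were dosed the same way. Caliper volume = (width × length²)/2, reported as mean ± SEM.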

[13] = biological target: Platelet-derived growth factor receptor beta (Homo sapiens) (UniProt P09619); experiment: Inhibition of PDGFR beta at 0.1 uM
Platelet-derived growth factor receptor beta (Homo sapiens), sequence (P09619 whole entry): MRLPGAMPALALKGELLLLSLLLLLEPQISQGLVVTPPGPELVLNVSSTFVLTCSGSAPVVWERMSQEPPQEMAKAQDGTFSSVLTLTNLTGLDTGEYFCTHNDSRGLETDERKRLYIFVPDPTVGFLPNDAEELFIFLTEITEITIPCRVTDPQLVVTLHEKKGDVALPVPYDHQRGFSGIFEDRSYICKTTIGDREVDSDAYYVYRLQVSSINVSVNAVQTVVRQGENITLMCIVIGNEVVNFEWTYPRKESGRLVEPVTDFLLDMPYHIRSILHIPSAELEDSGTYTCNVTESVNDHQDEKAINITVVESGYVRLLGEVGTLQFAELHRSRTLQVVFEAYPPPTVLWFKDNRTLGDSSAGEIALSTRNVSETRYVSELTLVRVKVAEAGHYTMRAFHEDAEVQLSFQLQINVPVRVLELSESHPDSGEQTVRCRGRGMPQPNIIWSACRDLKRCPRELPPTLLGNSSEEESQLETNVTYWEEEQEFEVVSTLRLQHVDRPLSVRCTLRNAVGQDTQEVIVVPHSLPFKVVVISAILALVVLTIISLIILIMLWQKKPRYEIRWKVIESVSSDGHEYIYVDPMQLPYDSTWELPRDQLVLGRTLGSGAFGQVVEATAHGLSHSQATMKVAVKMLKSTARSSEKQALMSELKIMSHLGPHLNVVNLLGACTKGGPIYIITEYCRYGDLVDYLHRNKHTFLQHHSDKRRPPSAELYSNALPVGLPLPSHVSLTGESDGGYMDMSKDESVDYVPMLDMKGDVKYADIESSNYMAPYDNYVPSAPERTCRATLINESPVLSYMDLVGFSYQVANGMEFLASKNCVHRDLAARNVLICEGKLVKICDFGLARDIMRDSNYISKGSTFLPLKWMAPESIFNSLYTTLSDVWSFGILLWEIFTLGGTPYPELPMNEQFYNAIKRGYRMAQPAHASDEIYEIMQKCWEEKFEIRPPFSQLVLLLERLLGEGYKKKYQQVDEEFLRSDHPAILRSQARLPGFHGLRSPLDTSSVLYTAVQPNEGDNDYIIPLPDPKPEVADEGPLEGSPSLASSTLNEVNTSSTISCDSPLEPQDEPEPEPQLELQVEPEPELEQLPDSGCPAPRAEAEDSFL

[14] = AUC (0 to infinity) in Sprague-Dawley rat at 5 mg/kg, iv and 20 mg/kg, po; format: ADME, organism-based; conditions: plasma
[15] = biological target: Vascular endothelial growth factor receptor 3 (Homo sapiens) (UniProt P35916); experiment: Inhibition of VEGFR3 at 0.1 uM
Vascular endothelial growth factor receptor 3 (Homo sapiens), sequence (P35916 whole entry): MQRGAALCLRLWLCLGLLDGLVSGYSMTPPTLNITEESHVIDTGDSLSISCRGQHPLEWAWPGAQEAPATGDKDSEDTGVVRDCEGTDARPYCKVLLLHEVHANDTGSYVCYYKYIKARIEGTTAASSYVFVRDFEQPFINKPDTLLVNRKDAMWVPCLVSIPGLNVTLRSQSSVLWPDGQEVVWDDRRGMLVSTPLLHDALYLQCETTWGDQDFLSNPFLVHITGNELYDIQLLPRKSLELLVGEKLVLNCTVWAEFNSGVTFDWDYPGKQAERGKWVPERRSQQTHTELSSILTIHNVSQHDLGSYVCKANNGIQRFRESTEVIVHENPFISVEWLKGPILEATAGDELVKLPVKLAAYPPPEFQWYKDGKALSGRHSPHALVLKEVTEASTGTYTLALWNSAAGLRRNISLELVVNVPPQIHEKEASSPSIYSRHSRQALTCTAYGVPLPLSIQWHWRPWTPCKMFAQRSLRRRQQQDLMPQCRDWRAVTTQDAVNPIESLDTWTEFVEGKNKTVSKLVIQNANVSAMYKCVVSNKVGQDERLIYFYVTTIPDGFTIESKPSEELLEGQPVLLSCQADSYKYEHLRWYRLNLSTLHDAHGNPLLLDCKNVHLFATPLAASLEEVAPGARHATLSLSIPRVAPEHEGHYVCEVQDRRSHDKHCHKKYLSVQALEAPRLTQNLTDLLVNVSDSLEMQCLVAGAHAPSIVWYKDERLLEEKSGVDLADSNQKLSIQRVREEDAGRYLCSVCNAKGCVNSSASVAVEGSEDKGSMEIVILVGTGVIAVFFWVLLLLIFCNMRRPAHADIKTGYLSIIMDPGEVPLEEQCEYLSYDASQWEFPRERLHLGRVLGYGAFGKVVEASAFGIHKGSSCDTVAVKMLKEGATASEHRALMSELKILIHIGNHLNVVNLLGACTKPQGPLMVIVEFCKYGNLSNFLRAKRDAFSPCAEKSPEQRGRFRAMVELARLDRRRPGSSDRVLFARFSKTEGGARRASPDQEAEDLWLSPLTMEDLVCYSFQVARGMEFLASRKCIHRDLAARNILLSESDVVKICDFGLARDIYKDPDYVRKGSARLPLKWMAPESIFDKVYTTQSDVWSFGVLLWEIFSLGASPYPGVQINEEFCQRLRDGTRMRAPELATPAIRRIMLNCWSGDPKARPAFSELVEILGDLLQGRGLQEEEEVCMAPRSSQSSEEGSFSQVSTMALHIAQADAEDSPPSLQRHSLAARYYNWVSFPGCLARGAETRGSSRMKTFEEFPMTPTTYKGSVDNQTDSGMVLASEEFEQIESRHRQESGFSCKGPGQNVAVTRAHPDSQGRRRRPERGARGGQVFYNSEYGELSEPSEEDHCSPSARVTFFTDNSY

[16] = biological target: Proto-oncogene tyrosine-protein kinase receptor Ret (Homo sapiens) (UniProt P07949); experiment: Inhibition of RET at 0.1 uM
Proto-oncogene tyrosine-protein kinase receptor Ret (Homo sapiens), sequence (P07949 whole entry): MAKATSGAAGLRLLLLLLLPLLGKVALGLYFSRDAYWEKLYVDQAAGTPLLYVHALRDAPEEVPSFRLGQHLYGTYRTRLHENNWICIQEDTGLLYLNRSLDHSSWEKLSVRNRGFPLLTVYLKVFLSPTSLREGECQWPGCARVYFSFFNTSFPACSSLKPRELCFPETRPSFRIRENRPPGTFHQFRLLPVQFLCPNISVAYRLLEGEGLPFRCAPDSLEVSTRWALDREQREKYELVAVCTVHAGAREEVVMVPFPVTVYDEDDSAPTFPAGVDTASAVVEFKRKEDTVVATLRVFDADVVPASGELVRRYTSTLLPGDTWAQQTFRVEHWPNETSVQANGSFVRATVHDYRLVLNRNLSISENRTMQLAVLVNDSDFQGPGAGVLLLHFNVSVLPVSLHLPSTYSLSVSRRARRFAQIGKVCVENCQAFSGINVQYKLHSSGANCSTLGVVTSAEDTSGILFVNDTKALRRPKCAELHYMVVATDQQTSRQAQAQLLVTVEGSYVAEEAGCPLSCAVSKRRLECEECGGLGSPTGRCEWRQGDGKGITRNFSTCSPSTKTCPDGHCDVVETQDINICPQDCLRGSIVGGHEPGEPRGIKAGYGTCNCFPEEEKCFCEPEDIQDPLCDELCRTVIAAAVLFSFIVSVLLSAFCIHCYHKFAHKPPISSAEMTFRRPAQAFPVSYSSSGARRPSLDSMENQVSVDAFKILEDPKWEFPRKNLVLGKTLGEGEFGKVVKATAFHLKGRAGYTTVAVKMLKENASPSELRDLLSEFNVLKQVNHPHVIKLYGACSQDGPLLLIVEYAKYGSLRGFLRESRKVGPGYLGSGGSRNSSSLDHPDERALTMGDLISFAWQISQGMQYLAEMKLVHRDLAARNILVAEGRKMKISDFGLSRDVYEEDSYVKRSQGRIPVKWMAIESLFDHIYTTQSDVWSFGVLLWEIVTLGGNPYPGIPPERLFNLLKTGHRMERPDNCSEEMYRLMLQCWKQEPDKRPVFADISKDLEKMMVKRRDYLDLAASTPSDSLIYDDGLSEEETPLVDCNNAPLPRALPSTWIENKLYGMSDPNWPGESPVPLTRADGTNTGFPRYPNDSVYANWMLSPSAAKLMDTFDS

[17] = Volume of distribution at steady state in Sprague-Dawley rat at 5 mg/kg, iv and 20 mg/kg, po; format: ADME, organism-based; conditions: in vivo, read-out: Vdss
[18] = tested on: MOLM-13; experiment: Antiproliferation activity against human MOLM13 cells expressing FLT3 mutation assessed as cell viability after 72 hrs by MTS method; format: functional; conditions: MOLM-13, 72 h

For `Cc1nc(Nc2cc(-c3cccc(NS(=O)(=O)c4ccccc4)c3)n[nH]2)cc(N2CCN(C)CC2)n1`, the inhibition [1] was 24%, the GI50 [2] was greater than 10000 nM and the Activity [3] was less than 3%. It also gave a GI50 [4] of 27 nM, an inhibition [5] of 44% and an IC50 [6] of 6 nM. For the same compound, the Activity [7] was “Non-toxic”, the IC50 [8] was 290 nM and the inhibition [9] was 16%. For the same compound, the inhibition [10] was 27%, the inhibition [11] was 96% and the Activity [12] was “Active”. The inhibition [13] was 18%, the AUC(0-inf) [14] was 1400 ng·h/mL and the inhibition [15] was 31%. The inhibition [16] was 71%, the Vd [17] was 6.6 L/kg and the GI50 [18] was 21 nM.

Source: ChEMBL document CHEMBL1806486, “Discovery and evaluation of 3-phenyl-1H-5-pyrazolylamine-based derivatives as potent, selective and efficacious inhibitors of FMS-like tyrosine kinase-3 (FLT3)” (Bioorg Med Chem, 2011)
